SR-BI HDL uptake: mouse SR-BI HDL lipid transfer inhibition; actives 0.96% (n = 320,000); inhibition, % at 12.5 µM; Q61009; ldlA[mSR-BI] CHO cells, DiI-HDL uptake fluorescence, 3 h;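 active means mean replicate inhibition of at least 70% and a set share of replicates each scoring 70 or more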;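 further: 0% = median of neutral control wells and 100% = median of positive control wells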
CAL PDZ FP-1: blocks peptide binding to the human CAL PDZ domain; purified CAL PDZ, TMR-peptide fluorescence polarization, 1 h; inhibition, % at 24.9 µM; Q9HD26; actives 0.92% (n = 300,000);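 active means mean inhibition of at least 30% with at least half of replicates also reaching 30%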;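 further: 0% = DMSO neutral control and 100% = excess unlabeled competitor peptide PRC23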
SR-BI DiI-HDL act: activators of SR-BI mediated HDL lipid uptake | AID 504775 | actives 0.096% (n = 320,000) | CHO ldlA[mSR-BI] cells, DiI-HDL uptake fluorescence, 3 h; 100 = double the neutral-control signal | activation, % at 12.5 µM;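 active means mean replicate activation of at least 60% and every replicate at or above 60%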;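 further: 0% = median plate neutral-control signal and 100% = twice that signal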
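Test system: SR-BI-overexpressing, LDLR-lacking CHO cells; Also added: labelled HDL, 10 µg/mL; Measured by: bottom-read cell fluorescence after medium removal, ex 550/em 595 nm; Timing: 3 h uptake period with compound, 37 °C; Buffer or medium: F12, 0.5% BSA, 25 mM HEPES; Doses: single compound concentration, delivered by pin transfer.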
CAL PDZ FP-2: human CAL PDZ-peptide interaction inhibition | purified CAL PDZ, TMR-peptide fluorescence polarization, 1 h | Q9HD26 | inhibition, % at 20 µM | actives 0.02% (n = 330,000);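 active means highest replicate inhibition of at least 40%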;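 further: plate controls were DMSO neutral control wells for no effect and unlabeled competitor peptide control wells for full effect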
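Material: tagged CAL PDZ domain; buffer or medium: 25 mM sodium phosphate pH 7.4, 150 mM NaCl, TCEP, IgG, Thesit; compound dosing: single point, 20 µM; schedule: 1 h incubation at room temperature before polarization reading; measured by: FP readout, S and P plane fluorescence; read-out basis: percent inhibition from loss of millipolarization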
ATG4B inh: inhibitors of human ATG4B cysteine protease | ATG4B cleavage of LC3-PLA2, NBD-HPC fluorescence, 1 h | inhibition, % at 8.33 µM | actives 0.51% (n = 340,000) | AID 504462; in the data active means inhibition above about 40%
Target sequence (Q9Y4P1 whole entry, looked up): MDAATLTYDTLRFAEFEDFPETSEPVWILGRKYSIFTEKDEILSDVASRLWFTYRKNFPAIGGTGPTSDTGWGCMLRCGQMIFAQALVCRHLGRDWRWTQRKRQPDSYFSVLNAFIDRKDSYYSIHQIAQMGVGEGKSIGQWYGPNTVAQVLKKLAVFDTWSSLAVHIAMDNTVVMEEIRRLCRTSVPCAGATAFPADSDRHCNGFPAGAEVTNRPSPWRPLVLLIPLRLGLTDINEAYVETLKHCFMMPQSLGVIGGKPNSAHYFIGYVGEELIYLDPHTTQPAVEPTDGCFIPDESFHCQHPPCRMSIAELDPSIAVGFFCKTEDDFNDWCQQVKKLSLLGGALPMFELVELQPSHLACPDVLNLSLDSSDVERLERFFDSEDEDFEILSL
ATG4B confirm: confirmation of human ATG4B inhibitors | ATG4B protease fluorescent substrate cleavage assay | actives 92% (n = 320) | shares compounds with ATG4B inh | inhibition, % at 8.33 µM | AID 504757; in the data active means inhibition above about 39%
PLA2 counter: counter-screen for ATG4B inhibitors: human phospholipase A2; shares compounds with ATG4B inh; purified PLA2, NBD-C6-HPC fluorescence, 45 min; inhibition, % at 8.33 µM; actives 66% (n = 1,600); in the data active means inhibition above about 50%
Target sequence (P04054 whole entry, looked up): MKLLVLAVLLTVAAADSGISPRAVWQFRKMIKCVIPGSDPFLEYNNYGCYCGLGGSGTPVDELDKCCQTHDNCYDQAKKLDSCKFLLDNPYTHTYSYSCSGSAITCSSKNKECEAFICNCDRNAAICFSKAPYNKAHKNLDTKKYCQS
Active calls of the source: *; x = no result given. Hits are enriched below; roughly 2.3% of the tested compounds scored in any of these assays.

SMILES	SR-BI HDL uptake	CAL PDZ FP-1	SR-BI DiI-HDL act	CAL PDZ FP-2	ATG4B inh	PLA2 counter	others
COc1ccccc1C1C2=C(N=c3s/c(=C/c4cccc(OCC(=O)O)c4)c(=O)n31)c1ccccc1CC2 (configuration not stated)	-11.9	1.5	11.9	-1.8	49.8*	56.3*
N=C1/C(=C\c2ccc(OC(=O)c3ccccc3Cl)cc2)C(=O)N=C2SC(N3CCOCC3)=NN12	22.1	-1.0	-22.1	-2.6	58.4*	52.5*
CC(C)S(=O)(=O)C1=NSC2=NC(=O)/C(=C\c3ccc(-c4ccccc4)o3)C(=N)N21	11.9	-9.5	-11.9	-4.9	58.8*	55.6*
COc1ccc(Cc2nnc(NC(=O)c3ccc(OC)c(OC)c3)s2)cc1	11.6	-2.3	-11.6	12.7	8.2	x
Cc1ccc(S(=O)(=O)/C(C#N)=C/c2c(N3CC(C)OC(C)C3)nc3c(C)cccn3c2=O)cc1 (configuration not stated)	-29.7	-1.4	29.7	-0.7	43.7*	51.1*
COc1ccc(CN(C)C(=O)COC(=O)c2ccc(-c3ccccc3)cc2)c(OC)c1OC	6.0	-1.5	-6.0	-3.2	-4.4	x
COc1ccc(C(=O)NNC(=O)Nc2ccc(Cl)cc2)cc1	-7.5	7.1	7.5	x	-4.1	x
O=S(=O)(NCCC(c1ccc(F)cc1)c1ccco1)c1ccccc1 (configuration not stated)	-1.8	0.0	1.8	-3.0	17.9	x
COc1ccc(-c2nc3ccc(C(=O)NCC(OC)OC)cc3nc2-c2ccc(OC)cc2)cc1	51.0	-0.1	-51.0	-7.9	-17.3	x
O=C(O)c1cccc(-n2nnnc2SCc2ccccc2Cl)c1	-4.8	-4.8	4.8	-0.8	1.3	x
CCCC1Nc2ccc(C(=O)O)cc2C2C=CCC12 (configuration not stated)	2.8	x	-2.8	-0.9	18.2	x
CCOC(=O)c1cc2c(ccc3nc(C)c(C)c32)[nH]c1C	57.2	2.5	-57.2	-1.2	1.0	x
NC(=O)C1CCN(C2=C(NS(=O)(=O)c3ccc(Br)cc3)C(=O)c3ccccc3C2=O)CC1	6.8	0.8	-6.8	-2.3	64.2*	60.1*
O=C(NCCc1ccc(Cl)cc1)C1CCN(C(=O)c2sccc2-n2cccc2)CC1	55.9	-2.2	-55.9	-2.1	-10.6	x
Oc1c(Cl)cc(Cl)cc1C=Nc1ccc2c(c1)OCCO2	-17.0	2.7	17.0	-1.0	48.1*	31.7	ATG4B confirm=53.6*
O=[N+]([O-])c1cc(Cl)ccc1Oc1ccc(-c2nnco2)cc1	-0.5	-1.9	0.5	-2.1	0.4	x
COC(=O)C1=C(COc2ccc(C=O)cc2OC)NC(=O)NC1c1cc(C)ccc1C (configuration not stated)	10.4	-0.2	-10.4	-1.2	0.9	x
Cc1ccc(-n2c(SCc3cn4ccsc4n3)nc3ccccc3c2=O)cc1	-3.6	-2.7	3.6	-2.7	74.1*	79.0*
COc1ccc(S(=O)(=O)NCC(c2ccc(C)cc2)N2CCN(C)CC2)cc1 (configuration not stated)	-26.2	-5.7	26.2	-1.4	1.2	x
CC(=O)c1ccc(N2CCN(C(=O)CCCn3c(=S)[nH]c4cc5c(cc4c3=O)OCO5)CC2)cc1	34.0	-3.8	-34.0	-0.8	44.6*	60.6*
Cc1ccc(C)c(Cn2nnc(C(=O)Nc3ccc4c(c3)OCCO4)c2N)c1	17.5	-21.0	-17.5	-0.5	54.8*	65.3*
CCn1c(O)c(/C=C2\C=Nc3ccccc32)sc1=Nc1ccccc1	79.9*	-0.5	-79.9	0.9	42.8*	29.3
CCOc1ccc(OCCC(=O)OCC(=O)Nc2cc(S(=O)(=O)N3CCOCC3)ccc2OC)cc1	-23.4	20.6	23.4	-0.3	-69.2	x
CC(C)(C)c1cc(C(=O)NNc2cc(C(F)(F)F)ccc2Cl)n(Cc2ccccc2)n1	17.7	-1.4	-17.7	-0.8	42.8*	63.1*
CC(C)(C)c1ccc(-c2nc(NCc3cccnc3)c3ccccc3n2)cc1	33.6	-2.0	-33.6	-2.6	68.5*	81.5*
SMILES	SR-BI HDL uptake	CAL PDZ FP-1	SR-BI DiI-HDL act	CAL PDZ FP-2	ATG4B inh	PLA2 counter	others
CCN(CCO)c1nc(SC)nc2c1sc1nc(-c3ccco3)c3c(c12)CCC3	1.1	-5.2	-1.1	-2.9	0.8	x
COc1ccc2c(c1OC)C(=O)N1c3ccccc3C(=O)N(c3ccccc3)C21 (configuration not stated)	61.0	1.7	-61.0	-1.2	48.1*	46.5
O=[N+]([O-])c1ccc(N2CCN(CC3CCCCC3)CC2)cc1	16.6	3.4	-16.6	x	-0.1	x
CC1CCc2sc(C(=O)N3CCC(C(N)=O)CC3)cc2C1 (configuration not stated)	0.2	-5.4	-0.2	-3.5	42.9*	33.3	ATG4B confirm=65.9*
Fc1ccc(CCNC(=S)Nc2ccc(F)c(Cl)c2)cc1	14.1	-5.2	-14.1	-0.6	44.2*	45.8	ATG4B confirm=58.4*
CCOc1ccccc1NC(=O)c1cc(C(=O)c2cc(Br)ccc2O)coc1=N	60.2	-2.6	-60.2	-1.0	55.8*	56.8*
O=C(COC(=O)c1ccccc1Nc1ccccc1)c1ccccc1	54.4	-0.6	-54.4	-2.3	53.3*	52.3*
Cn1cccc1-c1nc2ccccc2n1Cc1ccccc1	1.7	-5.3	-1.7	0.9	43.1*	56.3*
CC(C)OCCCNC(=S)NNC(=O)c1ccc(Cl)c(Cl)c1	-6.0	x	6.0	-0.1	-4.3	x
Nc1nc(SCC(=O)Nc2ccc([N+](=O)[O-])cc2)[nH]c(=O)c1NC(=O)c1ccc(Br)cc1	-8.2	-2.6	8.2	-1.7	1.0	x
O=C(CCCN1C(=O)/C(=C/c2ccccc2Cl)SC1=S)NNC(=O)c1ccccc1	-8.1	-5.6	8.1	0.3	50.4*	31.1	ATG4B confirm=54.8*
COCCCNC(=O)c1cc2cc(Br)ccc2oc1=O	-15.1	-0.9	15.1	-2.0	-4.9	x
CC1CC(C)CN(C(=O)c2ccc(S(=O)(=O)N3CC(C)CC(C)C3)cc2)C1 (configuration not stated)	x	x	x	-0.3	51.2*	66.0*
O=C(NC1CCCCC1)C12CC3CC(C1)CC(n1cncn1)(C3)C2	-0.4	-4.1	0.4	-1.0	-1.9	x
O=C1N[C@@H](c2ccccc2)COC(=O)[C@H](Cc2ccc(F)cc2)CC/C=C/C[C@@H]1CC(=O)N(CCO)Cc1ccccc1	30.3	-1.9	-30.3	-0.9	47.5*	57.1*
O=C(OCc1cc(Cl)ccc1OC(F)F)c1cncc(Br)c1	14.0	x	-14.0	-0.7	52.1*	54.2*

Screens from PubChem BioAssay.
